Source: ChEMBL document CHEMBL1137658, “Effect of caspofungin on metabolite profiles of Aspergillus species determined by nuclear magnetic resonance spectroscopy” (2007)
Values after ≈ are worked out from the molar mass of the structure shown.

Legend:
[1] = tested on: Aspergillus fumigatus; experiment: microbe, parasite or virus in culture; settings: ATCC 204305, 72 h
[2] = tested on: Aspergillus nidulans; experiment: Antifungal activity against Aspergillus nidulans isolate 05-326-1785 after 72 hrs by broth microdilution method; assay type: functional; settings: isolate 05-326-1785, 72 h
Summary of the method: (§1)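 Modified CLSI M38-A broth microdilution in RPMI 1640 with l-glutamine, 2% glucose (not 0.2%), MOPS pH 7. Serial drug dilutions 0.03125 to 16 μg/ml in microtiter plates stored at −70°C up to 3 weeks. Run in duplicate. MIC = lowest concentration completely inhibiting visible growth.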

[3] = tested on: Aspergillus fumigatus; experiment: microbe, parasite or virus in culture; settings: isolate 06-067-1639, 48 h
[4] = tested on: Aspergillus niger; experiment: Antifungal activity against Aspergillus niger isolate 05-112-3701 after 48 hrs by broth microdilution method; assay type: functional; settings: isolate 05-112-3701, 48 h
Summary of the method: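 CLSI M38-A broth microdilution, modified to use RPMI 1640 with 2% glucose (instead of 0.2%), 0.3 g/liter l-glutamine and 0.165 M MOPS at pH 7. Drug twofold dilutions 0.03125–16 μg/ml. Run in duplicate. MIC is the lowest concentration with no visible growth. For the lipopeptide, MEC is read at 48 h as the lowest concentration giving aberrant hyphae under an inverted microscope.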

[5] = tested on: Aspergillus nidulans; experiment: Antifungal activity against Aspergillus nidulans isolate 00-202661 after 72 hrs by broth microdilution method; assay type: functional; settings: isolate 00-202661, 72 h
Summary of the method: as §1

[6] = tested on: Aspergillus niger; experiment: Inhibition of metabolite production in Aspergillus niger isolate 05-112-3701 assessed as lowest drug concentration required to inhibit 50% citrate production after 48 hrs in presence of 2 % glucose by NMR spectroscopy; assay type: functional
Summary of the method: (§2)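 Cultures grown in RPMI 1640-2% glucose-MOPS with drug series, 48 h. Culture media analysed by 600-MHz ¹H NMR. MEP taken from stack plots and peak integrals of resolved resonances, as lowest drug concentration suppressing nutrient use or metabolite production by ≥50%. Alternative MEP: lowest concentration raising fumarate >50%.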

[7] = tested on: Aspergillus fumigatus; experiment: Inhibition of metabolite production in Aspergillus fumigatus isolate 06-067-1639 assessed as lowest drug concentration required to inhibit 50% glycine betaine, fumarate, malate production after 48 hrs in presence of 2 % glucose by NMR spectroscopy; assay type: functional
Summary of the method: as §2

[8] = tested on: Aspergillus nidulans; experiment: Inhibition of metabolite production in Aspergillus nidulans isolate 00-202661 assessed as lowest drug concentration required to inhibit 50% fumarate production after 72 hrs in presence of 2 % glucose by NMR spectroscopy; assay type: functional
Summary of the method: (§3)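 A. nidulans grows slowly, so spectra were recorded after 72 h incubation in RPMI 1640-2% glucose-MOPS with drug dilutions. 600-MHz ¹H NMR of culture medium. Fumarate peak integrals plotted against drug concentration. MEP = lowest concentration with ≥50% fall in fumarate.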

[9] = tested on: Aspergillus niger; experiment: Inhibition of metabolite production in Aspergillus niger isolate 05-290-2479 assessed as lowest drug concentration required to inhibit 50% citrate production after 48 hrs in presence of 2 % glucose by NMR spectroscopy; assay type: functional
Summary of the method: as §2

[10] = tested on: Aspergillus nidulans; experiment: Inhibition of metabolite production in Aspergillus nidulans isolate 05-326-1785 assessed as lowest drug concentration required to inhibit 50% fumarate production after 72 hrs in presence of 2 % glucose by NMR spectroscopy; assay type: functional
Summary of the method: as §3

[11] = tested on: Aspergillus fumigatus; experiment: Inhibition of metabolite production in Aspergillus fumigatus ATCC 204305 assessed as lowest drug concentration required to inhibit 50% fungal metabolite production after 72 hrs in presence of 2 % glucose by NMR spectroscopy; assay type: functional
Summary of the method: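 Caspofungin dilutions with A. fumigatus ATCC 204305 in RPMI 1640-2% glucose-MOPS, incubated 72 h. ¹H NMR of medium. MEP = lowest concentration giving ≥50% fall in malate, glycine betaine or fumarate peak areas.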

[12] = tested on: Aspergillus flavus; experiment: Antifungal activity against Aspergillus flavus ATCC 204304 after 48 hrs by broth microdilution method; assay type: functional; settings: ATCC 204304, 48 h
Summary of the method: as §1

[13] = tested on: Aspergillus flavus; experiment: Inhibition of metabolite production in Aspergillus flavus ATCC 204304 assessed as lowest drug concentration required to inhibit 50% fumarate, malate production after 48 hrs in presence of 2 % glucose by NMR spectroscopy; assay type: functional
Summary of the method: as §2

[14] = tested on: Aspergillus niger; experiment: Antifungal activity against Aspergillus niger isolate 05-290-2479 after 48 hrs by broth microdilution method; assay type: functional; settings: isolate 05-290-2479, 48 h
Summary of the method: as §1

[15] = tested on: Aspergillus flavus; experiment: Antifungal activity against Aspergillus flavus isolate 05-314-1100 after 48 hrs by broth microdilution method; assay type: functional; settings: isolate 05-314-1100, 48 h
[16] = tested on: Aspergillus terreus; experiment: Antifungal activity against Aspergillus terreus isolate 06-059-2428 after 48 hrs by broth microdilution method; assay type: functional; settings: isolate 06-059-2428, 48 h
Summary of the method: as §1

[17] = tested on: Aspergillus terreus; experiment: Inhibition of metabolite production in Aspergillus terreus isolate 04-188-2548 assessed as lowest drug concentration required to inhibit 50% ethanol, fumarate, malate production after 48 hrs in presence of 2 % glucose by NMR spectroscopy; assay type: functional
Summary of the method: as §2

[18] = tested on: Aspergillus terreus; experiment: Antifungal activity against Aspergillus terreus isolate 04-188-2548 after 48 hrs by broth microdilution method; assay type: functional; settings: isolate 04-188-2548, 48 h
[19] = tested on: Aspergillus terreus; experiment: Inhibition of metabolite production in Aspergillus terreus isolate 06-059-2428 assessed as lowest drug concentration required to inhibit 50% ethanol production after 48 hrs in presence of 2 % glucose by NMR spectroscopy; assay type: functional
Summary of the method: as §2

[20] = tested on: Aspergillus flavus; experiment: Inhibition of metabolite production in isolate Aspergillus flavus 05-314-1100 assessed as lowest drug concentration required to inhibit 50% fumarate, malate production after 48 hrs in presence of 2 % glucose by NMR spectroscopy; assay type: functional, isolate  05-314-1100
Summary of the method: as §2

[21] = tested on: Aspergillus fumigatus; experiment: Inhibition of metabolite production in Aspergillus fumigatus ATCC 204305 assessed as lowest drug concentration required to inhibit 50% glycine betain, fumarate, malate production after 48 hrs in presence of 2 % glucose by NMR spectroscopy; assay type: functional
Summary of the method: as §2

[22] = tested on: Aspergillus fumigatus; experiment: microbe, parasite or virus in culture; settings: ATCC 204305, 48 h
[23] = tested on: Aspergillus flavus; experiment: Increase in metabolite production in Aspergillus flavus isolate 05-314-1100 assessed as lowest drug concentration required to increase >50% fumarate production after 48 hrs in presence of 2 % glucose by NMR spectroscopy; assay type: functional
Summary of the method: as §2

C[C@@H]1[C@H](O)[C@@H](C)/C=C/C=C/C=C/C=C/C=C/C=C/C=C/[C@H](O[C@@H]2O[C@H](C)[C@@H](O)[C@H](N)[C@@H]2O)C[C@@H]2O[C@](O)(C[C@@H](O)C[C@@H](O)[C@H](O)CC[C@@H](O)C[C@@H](O)CC(=O)O[C@H]1C)C[C@H](O)[C@H]2C(=O)O [AMPHOTERICIN B]
MIC [1]: 1 µg/mL (≈ 1.08 µM)
MIC [2]: 0.5 µg/mL (≈ 0.541 µM)
MIC [3]: 1 µg/mL (≈ 1.08 µM)
MIC [4]: 0.5 µg/mL (≈ 0.541 µM)
MIC [5]: 1 µg/mL (≈ 1.08 µM)
Activity [6]: 0.25 µg/mL
Activity [7]: 0.5 µg/mL
Activity [8]: 0.25 µg/mL
Activity [9]: 0.125 µg/mL
Activity [10]: 0.5 µg/mL
Activity [11]: 1 µg/mL
MIC [12]: 8 µg/mL (≈ 8.66 µM)
Activity [13]: 2 µg/mL
MIC [14]: 0.25 µg/mL (≈ 0.271 µM)
MIC [15]: 4 µg/mL (≈ 4.33 µM)
MIC [16]: 1 µg/mL (≈ 1.08 µM)
Activity [17]: 2 µg/mL
MIC [18]: 2 µg/mL (≈ 2.16 µM)
Activity [19]: 0.06 µg/mL
Activity [20]: 2 µg/mL
Activity [21]: 0.25 µg/mL
MIC [22]: 1 µg/mL (≈ 1.08 µM)
Activity [23]: 0.06 µg/mL
